# Laboratory results as given in ChEMBL document CHEMBL1649560, “Beta-lactamase-mediated beta-lactam resistance in Campylobacter species: prevalence of Cj0299 (bla OXA-61) and evidence for a novel beta-Lactamase in C. jejuni” (2009).
# Test system: Campylobacter jejuni
# Assay: Antibacterial activity against bla gene-negative and nitrocefin reaction-positive beta-lactamase harboring Campylobacter jejuni isolate P854 by NCCLS agar doubling dilution method
# Format: functional
# Procedure, shortened: (§1)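 MICs of β-lactams by agar doubling dilution following the NCCLS (CLSI) Campylobacter Working Group procedure, with C. jejuni NCTC 11168 and C. coli NCTC 11366 as controls. Isolates were from UK poultry flocks. β-Lactamase status was set by Cj0299 PCR (281-bp amplimer) and by a nitrocefin colour change of sonicated lysate within 5 min, or within 30 min on repeat.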
row,Structure (SMILES),MIC
1,CO/N=C(\C(=O)N[C@@H]1C(=O)N2C(C(=O)O)=C(COC(C)=O)CS[C@H]12)c1csc(N)n1 [CEFOTAXIME],4 µg/mL

# Test system: Campylobacter coli
# Assay: Antibacterial activity against bla gene-positive and nitrocefin reaction-positive beta-lactamase harboring Campylobacter coli isolate P321 by NCCLS agar doubling dilution method
# Format: functional
# Procedure, shortened: as §1
row,Structure (SMILES),MIC
1,CO/N=C(\C(=O)N[C@@H]1C(=O)N2C(C(=O)O)=C(COC(C)=O)CS[C@H]12)c1csc(N)n1 [CEFOTAXIME],4 µg/mL

# Test system: Campylobacter jejuni
# Assay: Antibacterial activity against Campylobacter jejuni isolate P1093 harboring blaOXA-61::cat gene by NCCLS agar doubling dilution method
# Format: functional
# Procedure, shortened: (§2)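 Agar doubling dilution MICs (NCCLS/CLSI Campylobacter Working Group method) against Cj0299-inactivated mutants. Mutants were made by transforming the C. jejuni isolate with pCI and selecting on Mueller-Hinton agar with 10 μg/ml chloramphenicol for 3–5 days. Chromosomal insertion was confirmed by PCR with Cj0299 and cat primers.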
row,Structure (SMILES),MIC
1,CO/N=C(\C(=O)N[C@@H]1C(=O)N2C(C(=O)O)=C(COC(C)=O)CS[C@H]12)c1csc(N)n1 [CEFOTAXIME],4 µg/mL

# Test system: Campylobacter jejuni
# Assay: Antibacterial activity against bla gene-positive and nitrocefin reaction-negative beta-lactamase harboring Campylobacter jejuni isolate P1698 by NCCLS agar doubling dilution method
# Format: functional
# Procedure, shortened: as §1
row,Structure (SMILES),MIC
1,CO/N=C(\C(=O)N[C@@H]1C(=O)N2C(C(=O)O)=C(COC(C)=O)CS[C@H]12)c1csc(N)n1 [CEFOTAXIME],4 µg/mL

# Test system: Campylobacter coli
# Assay: Antibacterial activity against bla-positive and beta-lactamase-weakly positive Campylobacter coli isolate P1627 by NCCLS agar doubling dilution method
# Format: functional
# Procedure, shortened: (§3)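 MICs by agar doubling dilution per the NCCLS (now CLSI) Campylobacter Working Group method. Isolates came from UK chicken flocks (feces, ceca or farm environment), 2000–2006. C. jejuni NCTC 11168 and C. coli NCTC 11366 served as control strains. The ampicillin resistance cutoff was 8 μg/ml; BSAC/CLSI Enterobacteriaceae guidelines were used for other agents.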
row,Structure (SMILES),MIC
1,CO/N=C(\C(=O)N[C@@H]1C(=O)N2C(C(=O)O)=C(COC(C)=O)CS[C@H]12)c1csc(N)n1 [CEFOTAXIME],4 µg/mL

# Test system: Campylobacter jejuni
# Assay: Antibacterial activity against bla gene-negative and nitrocefin reaction-negative beta-lactamase harboring Campylobacter jejuni isolate P850 by NCCLS agar doubling dilution method
# Format: functional
# Procedure, shortened: as §1
row,Structure (SMILES),MIC
1,CO/N=C(\C(=O)N[C@@H]1C(=O)N2C(C(=O)O)=C(COC(C)=O)CS[C@H]12)c1csc(N)n1 [CEFOTAXIME],8 µg/mL

# Test system: Campylobacter jejuni
# Assay: Antibacterial activity against bla gene-positive and nitrocefin reaction-positive beta-lactamase harboring Campylobacter jejuni isolate P1618 by NCCLS agar doubling dilution method
# Format: functional
# Procedure, shortened: as §1
row,Structure (SMILES),MIC
1,CO/N=C(\C(=O)N[C@@H]1C(=O)N2C(C(=O)O)=C(COC(C)=O)CS[C@H]12)c1csc(N)n1 [CEFOTAXIME],16 µg/mL

# Test system: Campylobacter jejuni
# Assay: Antibacterial activity against bla gene-positive and nitrocefin reaction-positive beta-lactamase harboring Campylobacter jejuni isolate P338 by NCCLS agar doubling dilution method
# Format: functional
# Procedure, shortened: as §3
row,Structure (SMILES),MIC
1,CO/N=C(\C(=O)N[C@@H]1C(=O)N2C(C(=O)O)=C(COC(C)=O)CS[C@H]12)c1csc(N)n1 [CEFOTAXIME],8 µg/mL

# Test system: Campylobacter jejuni
# Assay: Antibacterial activity against Campylobacter jejuni isolate P270 harboring blaOXA-61::cat gene by NCCLS agar doubling dilution method
# Format: functional
row,Structure (SMILES),MIC
1,CO/N=C(\C(=O)N[C@@H]1C(=O)N2C(C(=O)O)=C(COC(C)=O)CS[C@H]12)c1csc(N)n1 [CEFOTAXIME],2 µg/mL

# Test system: Campylobacter jejuni
# Assay: Antibacterial activity against bla gene-positive and nitrocefin reaction-positive beta-lactamase harboring Campylobacter jejuni isolate P316 by NCCLS agar doubling dilution method
# Format: functional
# Procedure, shortened: as §3
row,Structure (SMILES),MIC
1,CO/N=C(\C(=O)N[C@@H]1C(=O)N2C(C(=O)O)=C(COC(C)=O)CS[C@H]12)c1csc(N)n1 [CEFOTAXIME],4 µg/mL

# Test system: Campylobacter coli
# Assay: Antibacterial activity against bla gene-positive and nitrocefin reaction-positive beta-lactamase harboring Campylobacter coli isolate P1826 by NCCLS agar doubling dilution method
# Format: functional
# Procedure, shortened: as §1
row,Structure (SMILES),MIC
1,CO/N=C(\C(=O)N[C@@H]1C(=O)N2C(C(=O)O)=C(COC(C)=O)CS[C@H]12)c1csc(N)n1 [CEFOTAXIME],2 µg/mL

# Test system: Campylobacter jejuni
# Assay: Antibacterial activity against bla gene-negative and nitrocefin reaction-negative beta-lactamase harboring Campylobacter jejuni isolate P835 by NCCLS agar doubling dilution method
# Format: functional
# Procedure, shortened: as §1
row,Structure (SMILES),MIC
1,CO/N=C(\C(=O)N[C@@H]1C(=O)N2C(C(=O)O)=C(COC(C)=O)CS[C@H]12)c1csc(N)n1 [CEFOTAXIME],4 µg/mL

# Test system: Campylobacter jejuni
# Assay: Antibacterial activity against bla gene-positive and nitrocefin reaction-positive beta-lactamase harboring Campylobacter jejuni isolate P790 by NCCLS agar doubling dilution method
# Format: functional
# Procedure, shortened: as §3
row,Structure (SMILES),MIC
1,CO/N=C(\C(=O)N[C@@H]1C(=O)N2C(C(=O)O)=C(COC(C)=O)CS[C@H]12)c1csc(N)n1 [CEFOTAXIME],4 µg/mL

# Test system: Campylobacter coli
# Assay: Antibacterial activity against Campylobacter coli by NCCLS agar doubling dilution method
# Format: functional
# Procedure, shortened: (§4)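 MICs by agar doubling dilution following the NCCLS (CLSI) Campylobacter Working Group procedure, applied to ampicillin- and amoxicillin-resistant isolates from UK chicken flocks (2000–2006). C. jejuni NCTC 11168 and C. coli NCTC 11366 served as control strains. Resistance was called at an ampicillin cutoff of 8 μg/ml. Other agents were judged against Enterobacteriaceae guidelines (BSAC, CLSI).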
Structure (SMILES),MIC50,MIC90
CO/N=C(\C(=O)N[C@@H]1C(=O)N2C(C(=O)O)=C(COC(C)=O)CS[C@H]12)c1csc(N)n1 [CEFOTAXIME],4 µg/mL,8 µg/mL

# Test system: Campylobacter jejuni
# Assay: Antibacterial activity against bla gene-positive and nitrocefin reaction-positive beta-lactamase harboring Campylobacter jejuni isolate P1093 by NCCLS agar doubling dilution method
# Format: functional
# Procedure, shortened: as §1
row,Structure (SMILES),MIC
1,CO/N=C(\C(=O)N[C@@H]1C(=O)N2C(C(=O)O)=C(COC(C)=O)CS[C@H]12)c1csc(N)n1 [CEFOTAXIME],8 µg/mL

# Test system: Campylobacter jejuni
# Assay: Antibacterial activity against bla gene-positive and nitrocefin reaction-negative beta-lactamase harboring Campylobacter jejuni NCTC 11168 by NCCLS agar doubling dilution method
# Format: functional
# Procedure, shortened: as §1
row,Structure (SMILES),MIC
1,CO/N=C(\C(=O)N[C@@H]1C(=O)N2C(C(=O)O)=C(COC(C)=O)CS[C@H]12)c1csc(N)n1 [CEFOTAXIME],2 µg/mL

# Test system: Campylobacter jejuni
# Assay: Antibacterial activity against bla gene-positive and nitrocefin reaction-positive beta-lactamase harboring Campylobacter jejuni isolate P1650 by NCCLS agar doubling dilution method
# Format: functional
# Procedure, shortened: as §1
row,Structure (SMILES),MIC
1,CO/N=C(\C(=O)N[C@@H]1C(=O)N2C(C(=O)O)=C(COC(C)=O)CS[C@H]12)c1csc(N)n1 [CEFOTAXIME],4 µg/mL

# Test system: Campylobacter jejuni
# Assay: Antibacterial activity against Campylobacter jejuni by NCCLS agar doubling dilution method
# Format: functional
# Procedure, shortened: as §4
Structure (SMILES),MIC50,MIC90
CO/N=C(\C(=O)N[C@@H]1C(=O)N2C(C(=O)O)=C(COC(C)=O)CS[C@H]12)c1csc(N)n1 [CEFOTAXIME],4 µg/mL,8 µg/mL

# Test system: Campylobacter jejuni
# Assay: Antibacterial activity against bla gene-positive and nitrocefin reaction-positive beta-lactamase harboring Campylobacter jejuni isolate P286 by NCCLS agar doubling dilution method
# Format: functional
# Procedure, shortened: as §3
row,Structure (SMILES),MIC
1,CO/N=C(\C(=O)N[C@@H]1C(=O)N2C(C(=O)O)=C(COC(C)=O)CS[C@H]12)c1csc(N)n1 [CEFOTAXIME],8 µg/mL

# Test system: Campylobacter jejuni
# Assay: Antibacterial activity against bla gene-positive and nitrocefin reaction-positive beta-lactamase harboring Campylobacter jejuni isolate P305 by NCCLS agar doubling dilution method
# Format: functional
# Procedure, shortened: as §3
row,Structure (SMILES),MIC
1,CO/N=C(\C(=O)N[C@@H]1C(=O)N2C(C(=O)O)=C(COC(C)=O)CS[C@H]12)c1csc(N)n1 [CEFOTAXIME],4 µg/mL

# Test system: Campylobacter jejuni
# Assay: Antibacterial activity against bla gene-positive and nitrocefin reaction-positive beta-lactamase harboring Campylobacter jejuni isolate P285 by NCCLS agar doubling dilution method
# Format: functional
# Procedure, shortened: as §3
row,Structure (SMILES),MIC
1,CO/N=C(\C(=O)N[C@@H]1C(=O)N2C(C(=O)O)=C(COC(C)=O)CS[C@H]12)c1csc(N)n1 [CEFOTAXIME],8 µg/mL

# Test system: Campylobacter jejuni
# Assay: Antibacterial activity against bla gene-negative and nitrocefin reaction-negative beta-lactamase harboring Campylobacter jejuni isolate P1962 by NCCLS agar doubling dilution method
# Format: functional
# Procedure, shortened: as §1
row,Structure (SMILES),MIC
1,CO/N=C(\C(=O)N[C@@H]1C(=O)N2C(C(=O)O)=C(COC(C)=O)CS[C@H]12)c1csc(N)n1 [CEFOTAXIME],1 µg/mL

# Test system: Campylobacter jejuni
# Assay: Antibacterial activity against Campylobacter jejuni isolate P338 harboring blaOXA-61::cat gene by NCCLS agar doubling dilution method
# Format: functional
# Procedure, shortened: as §2
row,Structure (SMILES),MIC
1,CO/N=C(\C(=O)N[C@@H]1C(=O)N2C(C(=O)O)=C(COC(C)=O)CS[C@H]12)c1csc(N)n1 [CEFOTAXIME],8 µg/mL

# Test system: Campylobacter jejuni
# Assay: Antibacterial activity against bla gene-positive and nitrocefin reaction-positive beta-lactamase harboring Campylobacter jejuni isolate P1730 by NCCLS agar doubling dilution method
# Format: functional
# Procedure, shortened: as §3
row,Structure (SMILES),MIC
1,CO/N=C(\C(=O)N[C@@H]1C(=O)N2C(C(=O)O)=C(COC(C)=O)CS[C@H]12)c1csc(N)n1 [CEFOTAXIME],4 µg/mL

# Test system: Campylobacter jejuni
# Assay: Antibacterial activity against bla gene-negative and nitrocefin reaction-positive beta-lactamase harboring Campylobacter jejuni isolate P843 by NCCLS agar doubling dilution method
# Format: functional
# Procedure, shortened: as §1
row,Structure (SMILES),MIC
1,CO/N=C(\C(=O)N[C@@H]1C(=O)N2C(C(=O)O)=C(COC(C)=O)CS[C@H]12)c1csc(N)n1 [CEFOTAXIME],4 µg/mL

# Test system: Campylobacter jejuni
# Assay: Antibacterial activity against bla gene-positive and nitrocefin reaction-negative beta-lactamase harboring Campylobacter jejuni isolate P1699 by NCCLS agar doubling dilution method
# Format: functional
# Procedure, shortened: as §1
row,Structure (SMILES),MIC
1,CO/N=C(\C(=O)N[C@@H]1C(=O)N2C(C(=O)O)=C(COC(C)=O)CS[C@H]12)c1csc(N)n1 [CEFOTAXIME],4 µg/mL
